Assay [1] concerns the target Norepinephrine transporter (Rattus norvegicus, UniProt Q9WTR4). Nature of the assay: Inhibition of norepinephrine Transporter Affinity against rat whole brain using [3H]nisoxetine radioligand. In a few lines: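 Whole brain minus cerebellum membranes in 50 mM Tris-HCl pH 7.4 with 300 mM NaCl and 5 mM KCl. Displacement of 0.7 nM [3H]nisoxetine. Incubated 40 min at 25 °C, then filtered on BSA-soaked GF/B. 1 μM desipramine defined nonspecific binding.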

Assay [2] deals with Sodium-dependent dopamine transporter (Rattus norvegicus, UniProt P23977). Nature of the assay: Inhibition of dopamine Transporter Affinity against rat whole brain using [3H]WIN-35428 as radioligand. Type of assay: tissue-based.
Assay [3] has as its target T1, Monoamine transporters; Norepininephrine & dopamine (Rattus norvegicus) (UniProt P23977+Q9WTR4). As to the kind of experiment: (§1) Selectivity for Norepinephrine and Dopamine Transporters was evaluated. Type of assay: protein assay.
Target sequence in this assay (P23977 whole entry): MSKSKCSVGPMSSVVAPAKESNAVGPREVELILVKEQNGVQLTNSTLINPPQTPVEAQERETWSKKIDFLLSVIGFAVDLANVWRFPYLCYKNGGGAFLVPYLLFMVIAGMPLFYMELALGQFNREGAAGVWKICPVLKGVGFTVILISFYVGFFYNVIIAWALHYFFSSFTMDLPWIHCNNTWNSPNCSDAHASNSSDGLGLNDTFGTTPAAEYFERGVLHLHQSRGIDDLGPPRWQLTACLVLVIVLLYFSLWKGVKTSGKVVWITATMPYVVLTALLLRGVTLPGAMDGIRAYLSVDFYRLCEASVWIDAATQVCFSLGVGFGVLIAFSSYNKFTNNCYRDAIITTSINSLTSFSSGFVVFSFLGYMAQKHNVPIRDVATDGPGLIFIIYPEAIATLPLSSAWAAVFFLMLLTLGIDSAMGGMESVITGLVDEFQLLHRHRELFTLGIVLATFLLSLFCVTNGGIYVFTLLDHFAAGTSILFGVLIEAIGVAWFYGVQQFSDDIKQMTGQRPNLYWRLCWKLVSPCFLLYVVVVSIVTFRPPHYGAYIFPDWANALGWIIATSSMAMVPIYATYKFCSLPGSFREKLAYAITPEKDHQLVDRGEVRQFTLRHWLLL
Target sequence in this assay (Q9WTR4 1-597): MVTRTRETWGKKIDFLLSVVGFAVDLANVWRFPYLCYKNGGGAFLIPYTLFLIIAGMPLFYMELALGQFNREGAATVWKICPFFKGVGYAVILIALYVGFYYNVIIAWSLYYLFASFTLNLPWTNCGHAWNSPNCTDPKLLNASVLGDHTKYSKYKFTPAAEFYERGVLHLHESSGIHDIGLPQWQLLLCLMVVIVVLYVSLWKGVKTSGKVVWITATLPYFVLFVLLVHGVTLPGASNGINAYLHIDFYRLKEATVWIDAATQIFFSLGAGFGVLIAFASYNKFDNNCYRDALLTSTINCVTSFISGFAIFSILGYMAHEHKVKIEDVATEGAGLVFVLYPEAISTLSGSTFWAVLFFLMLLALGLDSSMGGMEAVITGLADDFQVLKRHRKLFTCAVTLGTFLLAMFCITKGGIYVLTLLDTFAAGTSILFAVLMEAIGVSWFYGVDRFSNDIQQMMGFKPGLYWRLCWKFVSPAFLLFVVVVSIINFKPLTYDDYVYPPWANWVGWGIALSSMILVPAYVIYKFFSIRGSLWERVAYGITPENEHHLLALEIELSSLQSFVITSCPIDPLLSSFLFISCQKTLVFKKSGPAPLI
Assay [4] deals with T1, Monoamine transporters; Norepininephrine & dopamine (Rattus norvegicus). The assay is described as §1. It counts as protein assay. This is another data set of the same source.
In assay [5] the target is Sodium-dependent serotonin transporter (Rattus norvegicus, UniProt P31652). Nature of the assay: Inhibition of serotonin Transporter Affinity against rat whole brain using [3H]paroxetine as radioligand.

SMILES strings stand for the structures.

Consider 15 molecules from ChEMBL document CHEMBL1131002, “2beta-Substituted analogues of 4'-iodococaine: synthesis and dopamine transporter binding potencies” (J Med Chem, 1998).

Sequence of Sodium-dependent serotonin transporter (P31652 whole entry): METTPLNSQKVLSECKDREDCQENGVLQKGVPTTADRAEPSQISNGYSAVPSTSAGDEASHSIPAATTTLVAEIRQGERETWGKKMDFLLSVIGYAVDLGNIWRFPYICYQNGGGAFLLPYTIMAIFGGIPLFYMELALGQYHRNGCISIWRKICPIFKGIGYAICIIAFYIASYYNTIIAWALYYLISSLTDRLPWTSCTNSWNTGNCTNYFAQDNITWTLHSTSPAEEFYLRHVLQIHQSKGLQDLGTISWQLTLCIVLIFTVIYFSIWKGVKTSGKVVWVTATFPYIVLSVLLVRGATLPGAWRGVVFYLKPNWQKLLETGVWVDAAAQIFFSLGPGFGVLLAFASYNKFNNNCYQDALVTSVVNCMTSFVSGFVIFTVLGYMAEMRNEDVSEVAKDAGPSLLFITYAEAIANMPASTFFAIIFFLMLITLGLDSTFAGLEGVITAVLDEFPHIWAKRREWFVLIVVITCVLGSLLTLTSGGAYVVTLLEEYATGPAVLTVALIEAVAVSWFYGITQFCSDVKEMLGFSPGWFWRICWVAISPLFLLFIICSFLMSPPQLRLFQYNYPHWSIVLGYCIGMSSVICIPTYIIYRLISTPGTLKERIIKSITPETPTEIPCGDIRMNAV
Sequence of Sodium-dependent dopamine transporter (P23977 whole entry): as the sequence (P23977 whole entry) above
Sequence of Norepinephrine transporter (Q9WTR4 whole entry): as the sequence (Q9WTR4 1-597) above

What is called IC50 is the concentration that inhibits the measured activity by half. `COC(=O)[C@H]1[C@@H](c2ccc(F)cc2)C[C@H]2CC[C@H]1N2C` registered an IC50 in assay [1] of 258 nM.

In assay [2], `CCOC(=O)[C@@H]1C2CCC(C[C@@H]1OC(=O)c1ccc(I)cc1)N2C` (stereo not given in full) registered an IC50 of 2030 nM.

The molecule `C=C[C@@H]1C2CCC(C[C@@H]1OC(=O)c1ccc(I)cc1)N2C` (stereo not given in full) had a 50% inhibitory concentration (IC50) in assay [2] of 2170 nM.

`COC(=O)[C@@H]1C2CCC(C[C@@H]1OC(=O)c1ccccc1O)N2C` (stereo not given in full): the IC50 in assay [2] is 25 nM; in assay [5] it was 143 nM; in assay [1], 48 nM. Besides, the results for the Selectivity in assay [3] and in assay [4] were 5.7 and 1.9, respectively.

In the case of `COC(=O)[C@@H]1C2CCC(C[C@@H]1OC(=O)c1ccc(I)cc1)N2C` (stereo not given in full), the Selectivity in assay [3] was determined as 0.4; in assay [4], 7.3. Moreover, the results for the IC50 in assay [5] and in assay [1] were 1050 nM and 18500 nM, respectively.

Molecule `CN1C2CCC1[C@@H](C(=O)OCc1ccccc1)[C@@H](OC(=O)c1ccc(I)cc1)C2` (stereo not given in full) registered a half-maximal inhibitory concentration (IC50) in assay [2] of 4600 nM.

Molecule `CC(=O)OC[C@@H]1C2CCC(C[C@@H]1OC(=O)c1ccc(I)cc1)N2C` (stereo not given in full) yielded a half-maximal inhibitory concentration (IC50) in assay [2] of 3000 nM.

For `CC(C)OC(=O)[C@@H]1C2CCC(C[C@@H]1OC(=O)c1ccc(I)cc1)N2C` (stereo not given in full), in assay [2], the IC50 worked out at 1380 nM.

With `COC(=O)[C@@H]1C2CCC(C[C@@H]1OC(=O)c1ccc(I)cc1O)N2C` (stereo not given in full), the IC50 amounted to 215 nM in assay [2], 195 nM in assay [5] and 1020 nM in assay [1]. The Selectivity in assay [3] turned out to be 0.9; in assay [4] it was 4.7.

`CN1C2CCC1[C@@H](c1nc(-c3ccccc3)no1)[C@@H](OC(=O)c1ccc(I)cc1)C2` (stereo not given in full) yielded an IC50 in assay [2] of 3460 nM.

On to `CNC(=O)[C@@H]1C2CCC(C[C@@H]1OC(=O)c1ccc(I)cc1)N2C` (stereo not given in full), for which the IC50 in assay [2] was above 100000 nM.

In assay [2], `CN1C2CCC1[C@@H](CO)[C@@H](OC(=O)c1ccc(I)cc1)C2` (stereo not given in full) came in with a concentration for half-maximal inhibition (IC50) of 6210 nM.

Molecule `CN1C2CCC1[C@@H](C(=O)Oc1ccccc1)[C@@H](OC(=O)c1ccc(I)cc1)C2` (stereo not given in full) showed an IC50 in assay [2] of 2020 nM.

`CC[C@@H]1C2CCC(C[C@@H]1OC(=O)c1ccc(I)cc1)N2C` (stereo not given in full): the concentration for half-maximal inhibition (IC50) in assay [2] was determined as 2690 nM.

Consider `CC(C)OC(=O)[C@@H]1C2CCC(C[C@@H]1OC(=O)c1ccc(I)cc1O)N2C` (stereo not given in full), for which the IC50 in assay [2] was found to be 663 nM; in assay [5], 4510 nM; in assay [1], 34800 nM. For the same molecule, the results for the Selectivity in assay [3] and in assay [4] were 6.8 and 52.5, respectively.
